Screens (PubChem)
This excerpt belongs to a sample that is enriched for hits.
GSK3 alpha inh: blockers of GSK3A enzyme activity – biochemical, luminescence, cell-free homogeneous, HTS, primary screen. inhibition, % at 10 µM. GSK-3 alpha kinase, ADP-Glo luminescence, 60 min. hit rate 0.1% among 320,000. Glycogen synthase kinase-3 alpha (Homo sapiens), P49840;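 active = more than half of replicates show inhibition above 20%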;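 also: GST-tagged GSK-3 alpha with peptide substrate and 25 µM ATP; 0% = DMSO neutral wells and 100% = GW8510 positive control wells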
GSK3B inh: human GSK3beta kinase inhibitors, primary screen, biochemical, cell-free homogeneous, HTS | Glycogen synthase kinase-3 beta (Homo sapiens), P49841 | GST-GSK3beta kinase, ADP-Glo luminescence, 60 min; hits give low values | activity score (negative = inhibition), % at 10 µM | hit rate 0.038% among 300,000;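 active = more than half of replicate wells score below -50%, meaning over 50% inhibition versus plate controls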;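 also: 0% = median DMSO wells and -100% = median GW8510 positive control wells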
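Test system: GST-tagged human GSK3beta kinase, cell-free; evaluation: activity score scaled between in-plate DMSO and GW8510 controls; measured by: ADP-Glo luminescence; incubation: 60 min reaction, RT; benchmarks: DMSO and 20 µM GW8510; reagent: peptide substrate plus 25 µM ATP (final); medium: Tris/MgCl2 kinase buffer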
STK33 kinase inh: inhibitors of purified STK33 kinase, primary screen, biochemical, ADP-Glo luminescence, homogeneous, cell-free. Serine/threonine-protein kinase 33 (Homo sapiens), Q9BYT3. MBP phosphorylation. inhibition, % at 10 µM. hit rate 0.073% among 320,000. AID 2661, 2010;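 active = inhibition at or above 25%, using the most active replicate where run in duplicate; inactive = inhibition below 25%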
Target sequence (Q9BYT3 whole entry, looked up): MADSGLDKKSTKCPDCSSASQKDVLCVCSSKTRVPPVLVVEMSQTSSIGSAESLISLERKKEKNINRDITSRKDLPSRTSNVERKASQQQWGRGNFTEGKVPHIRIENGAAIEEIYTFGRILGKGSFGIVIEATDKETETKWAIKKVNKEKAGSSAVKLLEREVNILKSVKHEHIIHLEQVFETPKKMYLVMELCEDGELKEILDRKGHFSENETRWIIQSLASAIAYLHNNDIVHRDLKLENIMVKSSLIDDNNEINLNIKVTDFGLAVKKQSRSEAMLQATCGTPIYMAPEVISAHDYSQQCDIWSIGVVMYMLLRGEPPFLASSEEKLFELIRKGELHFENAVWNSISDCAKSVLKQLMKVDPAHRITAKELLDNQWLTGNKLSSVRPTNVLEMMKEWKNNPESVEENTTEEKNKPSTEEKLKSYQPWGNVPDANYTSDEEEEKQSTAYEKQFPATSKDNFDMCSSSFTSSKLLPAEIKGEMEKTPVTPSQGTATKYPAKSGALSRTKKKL
CDK5 p35 inh: inhibitors of human CDK5/p35 kinase, primary screen, biochemical, single concentration | AID 488839, 2010 | Cyclin-dependent kinase 5 (Homo sapiens) + Cyclin-dependent kinase 5 activator 1 (Homo … | Recombinant CDK5/p35, ADP-Glo luminescence, 60 min | hit rate 0.01% among 330,000 | inhibition, % at 10 µM;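 active = highest replicate inhibition of at least 50% and at least 75% of replicates reaching 50%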;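 also: plate controls were DMSO neutral control for no effect and GW8510 at 10 µM for full effect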
DYRK1A inh: rat Dyrk1A kinase inhibitors, primary screen, biochemical, single point, plate reader; hit rate 0.43% among 310,000; AID 504441, 2011; Dual specificity tyrosine-phosphorylation-regulated kinase 1A (Rattus norvegicus), Q63470; ADP-Glo luminescence, NFATc1 peptide; inhibition, % at 12.5 µM; in the data active = inhibition above about 50%;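 also: plate controls were vehicle with enzyme for no effect and no enzyme for full effect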
Dyrk1A artifact: ADP-Glo luciferase interference without Dyrk1A, dose response, artefact control for Dyrk1A inhibitor project, biochemical, luminescence, cherry-pick, set 02; shares compounds with DYRK1A inh; ADP-Glo luciferase artifact assay, no Dyrk1A; AC50, µM (series often up to 12 µM), inactives show at the highest dose activity change, negative = inhibition; 1,300 tested, under 10 active;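 active = fitted half-maximal dose AC50 no more than ten times the top valid tested dose, with luminescence dropping as dose rises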
* = called active by the depositor; . = no result shown.

SMILES	GSK3 alpha inh	GSK3B inh	STK33 kinase inh	CDK5 p35 inh	DYRK1A inh	Dyrk1A artifact
C/C(=N\NC(=O)c1cccc(N/N=C(\C)c2ccc([N+](=O)[O-])cc2)c1)c1ccc([N+](=O)[O-])cc1	0.8	-0.1	-2.3	0.6	-1.4	.
COc1ccc(C(=O)c2sc(Nc3ccccc3)nc2N)cc1	28.4	-1.3	2.0	5.6	-0.5	.
Oc1ccc(C2=Nn3c(nnc3-c3ccco3)SC2)cc1O	.	-23.4	3.3	-0.7	79.0*	13.8%
COc1cccc(/C=C2\Oc3ccc(O)cc3C2=O)c1O	9.1	-2.1	7.2	2.1	50.1*	-1.8%
O=C(O)C(=O)Nc1nc(-c2ccc3c(c2)OCCO3)cs1	6.1	3.4	1.0	-2.6	-6.1	.
O=C(Nc1nc2c(s1)CCCC2)c1ccc(N2C(=O)CCC2=O)cc1	0.1	2.2	1.9	-1.2	66.9*	8.0%
O=C(O)c1cccc(-c2ccc(/C=N/Nc3ccc([N+](=O)[O-])cc3)o2)c1	12.7	-2.3	1.2	1.0	59.9*	7.9%
O=C(NC1CCN(Cc2ccccc2)CC1)c1cc(S(=O)(=O)N2CCOCC2)ccc1Cl	.	.	.	1.3	-0.5	.
CSCC(=O)Nc1nc(-c2ccc3c(c2)OCCO3)cs1	1.7	-2.9	-0.2	-1.1	68.4*	7.5%
COc1ccc2c(c1)CCc1cn[nH]c1-2	0.0	-1.9	-0.3	1.8	50.5*	6.9%
COc1ccc2cc3cc(C(=O)NCCCN4CCC(C)CC4)oc3nc2c1	7.9	.	-1.2	1.2	52.8*	7.2%
Cc1sc2ncnc(N3CCC(C(=O)Nc4ccc(OC(F)F)c(Cl)c4)CC3)c2c1C	-0.4	.	-1.4	-2.9	2.1	.
O=C1C=CC2(O[C@H](c3ccccc3)[C@@H](c3ccccc3)O2)[C@H](Sc2ccccc2O)C1	.	.	.	-1.1	.	.
Nc1nc(Nc2ccccc2)nc2ccccc12	9.3	-8.9	7.3	6.1	56.4*	3.8%
O=C(Cn1c(-c2cncs2)nc2ccccc21)NCc1ccccc1	0.2	-2.7	-0.8	1.2	60.2*	9.8%
Cn1c(C(=O)NCc2ccccn2)cc2c(=O)n(C)c3ccccc3c21	.	-4.1	1.6	-0.9	18.9	.
COc1cccc(C2CC(c3ccc(C)cc3)n3nc(N)nc3N2)c1 (centres undefined)	-2.2	1.8	-1.0	1.6	-2.5	.
CCOc1ccc(C2CC(c3cccc(OC)c3)Nc3nc(N)nn32)cc1 (centres undefined)	.	1.7	0.5	-0.5	57.5*	8.7%
O=C(CN1C(=O)NC2(CCc3ccccc32)C1=O)NCc1cccc(C(F)(F)F)c1 (centres undefined)	2.1	.	8.0	-1.8	-2.9	.
CCCCN(CC)CCCNC(=O)c1cc2cc3ccc(OC)cc3nc2o1	-12.6	-3.0	2.0	-1.6	50.2*	9.0%
CC(C)(C)C1=Nn2c(nnc2-c2ccccc2F)SC1	6.4	-0.7	0.1	-0.8	51.7*	6.4%
Cn1c(C(=O)NCC2CCCO2)cc2c(=O)n(C)c3ccccc3c21 (centres undefined)	0.4	-2.5	2.2	0.6	55.1*	10.0%
O=C1C=CC(O)(c2cc(=O)c3c(O)cc(O)cc3o2)C=C1	26.3	-0.9	38.4*	19.2	50.7*	7.8%
COc1ccc(-n2c(C)nc3cc(C(=O)NCc4ccc5c(c4)OCO5)ccc32)cc1	-1.1	3.6	-2.1	0.9	57.4*	9.0%
O=C(NCC1CCN(Cc2ccc(Cl)cc2)CC1)C1CCCN(c2ncnc3c2nc2n3CCCCC2)C1 (centres undefined)	0.9	-2.6	-2.0	-0.2	1.7	.
SMILES	GSK3 alpha inh	GSK3B inh	STK33 kinase inh	CDK5 p35 inh	DYRK1A inh	Dyrk1A artifact
COc1ccc(S(=O)(=O)/N=C2\C=C(Nc3ccc(O)cc3)C(=O)c3ccccc32)cc1	5.8	-4.6	5.7	5.1	32.0	.
CCOC(=O)CNS(=O)(=O)c1ccc(S(=O)(=O)NC2CC2)cc1	1.4	0.5	0.0	-1.1	4.7	.
COCCNc1nc(N)c([N+](=O)[O-])c(Nc2ccc(F)cc2)n1	4.4	-0.8	-1.2	0.9	-3.1	.
CSc1nc(SCC(=O)NCc2ccco2)c2c3c(sc2n1)CN(C)CC3	-0.4	-34.6	-1.3	-0.1	63.0*	8.0%
Cc1noc(NS(=O)(=O)c2ccc(N/C=C\C(=O)c3ccc(Br)cc3)cc2)c1C	-1.9	2.5	3.0	0.1	63.0*	6.5%
COc1cccc(-c2nnc3n2N=C(C(C)(C)C)CS3)c1	.	5.8	3.9	2.4	79.3*	8.5%
COc1ccc2c(c1)C(=O)N1[C@H]3c4cc(C)ccc4OC[C@@H]3[C@H](c3ccccc3)[C@]1(C)C(=O)N2	-2.0	.	0.6	-0.4	54.9*	15.5%
Cn1c(C(=O)N2CCCC2)cc2c(=O)n(C)c3ccccc3c21	.	.	.	3.0	75.0*	8.9%
Nc1nc(N)nc(-c2ccc(Cl)c(Cl)c2)n1	13.4	.	4.1	3.9	84.4*	6.9%
Cc1ccc(C(=O)Sc2cccccc2=O)cc1	-2.3	-0.2	-0.8	-0.5	4.5	.
COc1cc(/C=N/NC(=O)c2nnn(-c3nonc3N)c2-c2cccs2)ccc1O	75.3*	1.1	4.0	-2.3	47.9	.
COc1ccc(C(=O)OCC(=O)NCc2ccc3c(c2)OCO3)cc1S(=O)(=O)N1CCOCC1	-2.5	.	-1.5	-1.8	.	.
O=C1C(=O)c2ccccc2C(O)=C1CC=C(Cl)Cl	.	.	.	-0.6	65.7*	7.8%
COc1ccc(C(=O)c2sc(Nc3ccccc3F)nc2N)cc1	55.5*	-19.3	2.7	24.8	60.9*	7.8%
COc1ccc2[nH]c3c(c2c1)CCNC3=O	1.6	11.7	-1.1	2.5	65.1*	10.1%
COc1ccc(Nc2nc(NCCCN3CCOCC3)nc(N)c2[N+](=O)[O-])cc1	85.1*	-55.5*	1.9	0.8	14.1	.
COc1cccc(NC(=O)Cn2c(=O)c3c(ncn3Cc3ccccc3)n(Cc3ccccc3)c2=O)c1	0.2	-0.9	0.8	-0.3	4.7	.
Nc1nc2ccc([N+](=O)[O-])cc2[nH]1	-1.3	-0.7	10.2	0.6	54.9*	6.5%
CC(=O)N1CCOc2ccc(S(=O)(=O)N3CCC(C(=O)NCc4ccc(C)cc4)CC3)cc21	-2.3	-1.6	0.2	-0.9	2.5	.
CSc1nc(NCc2ccco2)c2c3c(sc2n1)CN(C)CC3	29.9	-16.6	3.6	.	.	.
CCc1c(C)c(C#N)c2nc3ccccc3n2c1NCCOC	-1.6	-1.8	-0.5	-0.5	18.9	.
COc1ccc(CNc2ncnc3cc(Cl)ccc23)cc1OC	.	1.2	.	-1.4	0.9	.
